In paper PMC2728397 (The Journal of Cell Biology, 2009):

B1: WT Bim: wild-type Bim protein in thymocyte lysates (protein)
chain: MAKQPSDVSSECDREGGQLQPAERPPQLRPGAPTSLQTEPQGNPDGEGDRCPHGSPQGPLAPPASPGPFATRSPLFIFVRRSSLLSRSSSGYFSFDTDRSPAPMSCDKSTQTPSPPCQAFNHYLSAMASIRQSQEEPEDLRPEIRIAQELRRIGDEFNETYTRRVFANDYREAEDHPQMVILQLLRFIFRLVWRRH

Assays:
thymocytes (Bim level) = assay: Bim expression in thymocytes; assay type: cell-based, mouse; conditions: mutant and WT thymocytes; Western blot
Bcl-xL = assay: Coimmunoprecipitation from thymocyte lysates, Bcl-xL; assay type: binding, mouse; conditions: 1% Triton X-100 buffer, pH 7.4, anti-Bim 3C5
In short: (§1)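 Thymocytes came from WT and Bim BH3-replacement knockin mice. Cells were lysed in 20 mM Tris pH 7.4, 135 mM NaCl, 1.5 mM MgCl2, 1 mM EGTA, 10% glycerol, 1% Triton X-100 and protease inhibitors. Bim was immunoprecipitated with rat mAb 3C5 (N-terminal epitope, all isoforms and mutants). Partners were shown by SDS-PAGE/Western blot with ECL: hamster mAb 3F11 (Bcl-2), rabbit polyclonals (Bcl-xL, Mcl-1).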

Mcl-1 = assay: Coimmunoprecipitation from thymocyte lysates, Mcl-1; assay type: binding, mouse; conditions: 1% Triton X-100 buffer, pH 7.4, anti-Bim 3C5
In short: as §1

Bcl-2 = assay: Coimmunoprecipitation from thymocyte lysates, Bcl-2; assay type: binding, mouse; conditions: 1% Triton X-100 buffer, pH 7.4, anti-Bim 3C5
In short: as §1

Row | Molecule | Bim expression (thymocytes (Bim level)) | coimmunoprecipitation with Bcl-xL (Bcl-xL) | coimmunoprecipitation with Mcl-1 (Mcl-1) | coimmunoprecipitation with Bcl-2 (Bcl-2)
1 | C[C@H](CCC(=O)O)C[C@H](C)C[C@H](C)C(=O)/C=C(\O)[C@H](C)C[C@H](C)C/C=C/[C@@H](C)[C@@H](O)[C@@H](C)[C@@H](O)C[C@@H]1CC[C@@](C)([C@H]2CC[C@@](C)([C@@H](C)O)O2)O1 [ionomycin] | increased Bim expression comparably in both the mutant and WT thymocytes | – | – | –
2 | B1 | – | bound all of these prosurvival proteins | bound all of these prosurvival proteins | bound all of these prosurvival proteins
